Data on 40 compounds can be found in ChEMBL document CHEMBL4513216, “Probing the Open Global Health Chemical Diversity Library for Multistage-Active Starting Points for Next-Generation Antimalarials” (ACS Infect Dis, 2020).

The series is described as follows: Toxicity liver stage against HepG2, at 10uM. The class given is cell-based. The conditions noted are these: human, HepG2-A16-CD81EGFP cells; read-out: INHIBITION
Also on record: test concentration 10 uM, cell line HepG2-A16-CD81EGFP. The gist of the method:
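Uninfected HepG2-A16-CD81EGFP cells, 3 × 10^3 per well, 1536-well, plated on prespotted compound at 10 μM final, parasite-free screening media added to match infected plates; puromycin 10 μM positive, DMSO 0.5% negative; run in parallel with 48 h PbLuc assay at 37 °C, 5% CO2; viability by CellTiter-Glo luminescence, normalized to controls.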

For `CO[C@H]1CCN(C(=O)c2cc(C)on2)[C@H]1Cc1ccncc1`, the cytotoxicity at 10 µM was 1.2%.
The value for `COc1ccc(N2CCC(N(C)C(=O)C(C)SC)CC2)cc1` (stereo not given) was 1.69%; that for `CCNS(=O)(=O)c1cccc(CSC)c1` was 5.5%.
The value for `O=C(O)C1(n2ccnc2)CCN(Cc2cc3ccccc3o2)CC1` was -6.34%; that for `Cn1cc(C(=O)NCCc2csc(-c3ccccc3)n2)ccc1=O` was -6.7%.
The value for `COc1cccc(C(=O)N2CCCC(c3cc(C)[nH]n3)C2)c1OC` (stereo not given) was -7.4%; that for `c1cnc2ccc(C[C@@H]3CC[C@H](CN4CCCOCC4)O3)cc2c1` was -1.6%.
For the compound `COc1ccc(NC(=O)c2cnc(C3CCN(C)CC3)nc2C)cc1`, the cytotoxicity at 10 µM is -1.46%.
Turning to `O=C(NC1(c2nnn(CC3CCCO3)n2)CCCC1)c1ccccc1` (stereo not given), the cytotoxicity at 10 µM came out at 13.2%.
On to `CC(C)c1nc(CCn2cncn2)n(-c2ccc3c(c2)OCCO3)n1`, for which the cytotoxicity at 10 µM was found to be 6.52%.
The value for `c1csc(N2CCCN(c3ncnc4sccc34)CC2)n1` was 45.3%; that for `Cc1c(C(=O)N2CCOCC2)nnn1-c1ccc2ncccc2c1` was -4.87%.
Then `O=C(N1CCCC1)N1CCC2(CC1)CN(c1cccnc1)C(=O)CO2`, with -99.6%; and `CC(C)c1ccc(OCCC(=O)NCCC(=O)N(C)C)cc1`, with -4.37%; and `O=C(NCCCNC(=O)c1ccccc1)Nc1ccc(F)cc1F`, with 5.55%.
Then `CCOCC(O)CN1CCN(C(=O)Cc2ccc3c(c2)CCC3)CC1` (stereo not given), with -15.5%; and `CCOC(=O)N1CCN(C(=O)c2cc(OCC)c3ccoc3c2)CC1`, with 41.5%; and `CCc1nc(CNC2CCCc3c2cnn3CC)cs1` (stereo not given), with 5.12%.
Regarding `COc1ccc(Cl)cc1NCCC(=O)NCCNc1cnccn1`, the cytotoxicity at 10 µM is -10.3%.
Then `CC(O)CN1CCC(CNCCOCC(F)(F)F)CC1` (stereo not given), with 4.91%.
In the case of `CN(C)C(=O)c1ccc(C(C(=O)O)N(C)Cc2ccccc2Cl)cc1` (stereo not given), the cytotoxicity at 10 µM is -54.6%.
The value for `COc1cc(CNC(=O)Nc2nncs2)ccc1O` was -6.29%; that for `COc1ccccc1C1CC(=O)Nc2c1c(=O)[nH]n2C(C)C` (stereo not given) was -4.08%.
Then `CC(C)n1cnc(C2CN(C)c3ccc(C(=O)NCC4CC4)cc32)n1` (stereo not given), with -2.19%; and `CCc1[nH]c2c(CNc3nc(C)cc(NC)n3)cc(C)cc2c1C`, with -22.4%.
The value for `CN(C)C(=O)N1C[C@H]2CC[C@@H](C1)N(C(=O)CCCn1cncn1)C2` was -12.2%; that for `OCCOCc1n[nH]c2c1CN(Cc1cccs1)C2` was 6.65%; that for `Nc1ccnc(N2C[C@H]3CC[C@@H](C2)N(CC2CCC2)C3=O)n1` was -0.253%.
In the case of `CC(c1cccc(S(N)(=O)=O)c1)N(C)CCCOc1ccccc1` (stereo not given), the cytotoxicity at 10 µM was -1.99%.
Then `COCc1cnc2n1CCN(C(=O)C1=CCCCC1)C2C` (stereo not given), with -2.93%; and `Cc1cccc(N2CCCC3(C2)CN(c2nncs2)CCO3)c1` (stereo not given), with 9%; and `CC(C)(O)CCc1ccc(C(=O)N2CCN(CCS(C)(=O)=O)CC2)cc1`, with -0.686%.
The value for `O=C(NC1CCN(c2ccc(-c3ccccc3F)nn2)C1)c1ccc[nH]1` (stereo not given) was 7.4%; that for `CCCc1nc(N2CCC(C)CC2)c2c(n1)c(C)nn2CC` was 1.64%.
Then `c1ncn(CC2CN(Cc3nc(-c4ccsc4)no3)CCO2)n1` (stereo not given), with -4.72%; and `COc1cc(CSc2nnc(N)n2C2CC2)ccc1SC`, with -6.09%.
In the case of `O=C(c1cccnc1)N1CCC[C@]2(C[C@H](Oc3ncccc3F)CO2)C1`, the cytotoxicity at 10 µM came out at 0.37%.
Take `CCOC(=O)NC(CNC(=O)c1cccc(C)n1)CC(C)C` (stereo not given): the cytotoxicity at 10 µM is 6.17%.
As for `CN1CCN(S(C)(=O)=O)Cc2cccnc21`, the cytotoxicity at 10 µM is -112%.
Then `CCn1ccc(C(=O)N(C)Cc2cnn(-c3cccc(OC)c3)c2)n1`, with 6.26%.
